Source: ChEMBL document CHEMBL3259681, “Structure-activity relationship refinement and further assessment of 4-phenylquinazoline-2-carboxamide translocator protein ligands as antiproliferative agents in human glioblastoma tumors” (J Med Chem, 2014)
Calls of active or inactive are those of the source. The calls are words filed in the database; no cut-off is given here.

Tests used:
Translocator protein = Translocator protein (Rattus norvegicus, UniProt P16257); assay: Displacement of [3H]PK11195 from TSPO in rat kidney mitochondrial membranes; type: cell membranes
Chain of Translocator protein (P16257 whole entry, looked up): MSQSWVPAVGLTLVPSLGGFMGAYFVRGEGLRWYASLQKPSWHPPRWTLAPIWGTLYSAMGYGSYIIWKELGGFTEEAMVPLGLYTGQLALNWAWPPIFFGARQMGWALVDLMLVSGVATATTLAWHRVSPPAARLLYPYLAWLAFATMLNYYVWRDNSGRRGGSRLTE

[1] = target: Translocator protein (Rattus norvegicus) (UniProt P16257); assay: Displacement of [3H]PK11195 from TSPO in rat kidney mitochondrial membranes at 1 uM; type: cell membranes
Chain of Translocator protein (Rattus norvegicus) (P16257 whole entry, looked up): as above
Method in brief: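 Competition binding against 0.6 nM [³H]PK11195 in crude rat kidney mitochondrial membranes, 50 mM Tris–HCl pH 7.4. Six compound concentrations spanning 0.05 nM–20 μM, each in triplicate. IC50 from displacement curves, converted to Ki by Cheng–Prusoff. Percent inhibition taken at 1 μM. Values are mean ± SEM of three determinations.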

Homo sapiens [2] = organism: Homo sapiens; assay: Binding affinity to Central-type benzodiazepine receptor (unknown origin)
[3] = Cytotoxicity against human U-343 MGa cells assessed as inhibition of cell survival at 100 uM after 24 hrs by colorimetric viability MTS assay; type: functional
Method in brief: (§1)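 U343 cells were seeded ~4.5 × 10³/well, grown 24 h, then treated 24 h with 10 nM–100 μM compound; vehicle (DMSO or EtOH) was ≤1%. Viability by MTS conversion relative to control (100%). IC50 was taken as the concentration giving half-maximal survival inhibition. Duplicates, ≥3 experiments, mean ± SEM.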

Homo sapiens [4] = organism: Homo sapiens; assay: Induction of mitochondrial membrane depolarization in human U-343 MGa cells at 10 uM after 5 hrs by cell fluo-analyzer relative to control; type: functional, cell-based
Method in brief: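 U343 cells were seeded ~60 × 10³/well, grown 24 h, then treated 5 h with 10 μM compound; CCCP 3 μM for 15 min served as depolarized control. Floating and adherent cells were pooled and stained with MitoPotential dye for 20 min at rt, then 7-AAD for 5 min. Percent live, depolarized and dead cells was read on a Muse cytometer.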

Homo sapiens [5] = organism: Homo sapiens; assay: Induction of mitochondrial membrane depolarization in human U-343 MGa cells at 3 uM for 15 mins by cell fluo-analyzer relative to control; type: functional, cell-based
Method in brief: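 U343 cells were grown at 37 °C and 5% CO₂ in EMEM with 10% FBS, seeded at ~60 × 10³ cells/well and grown 24 h. They were then exposed to the uncoupler as a depolarized positive control. Floating and adherent cells were pooled and stained with MitoPotential dye (20 min, rt), then with 7-AAD (5 min). The Muse cytometer gave % live, depolarized and dead cells.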

Homo sapiens [6] = organism: Homo sapiens; assay: Cytotoxicity against human U-343 MGa cells assessed as decrease in cell viability at 50 uM after 24 hrs by colorimetric viability MTS assay; type: functional, cell-based
Method in brief: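 U343 cells in MEM with 10% FBS were seeded ~4.5 × 10³/well and grown 24 h. They were then exposed 24 h to 50 μM compound in complete medium; DMSO or EtOH vehicle was ≤1%. Viable cells were read by MTS colorimetric conversion as percent of vehicle control. Measurements in duplicate; mean ± SEM of three determinations.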

Homo sapiens [7] = organism: Homo sapiens; assay: (§2) Cytotoxicity against human U-343 MGa cells assessed as inhibition of cell survival after 24 hrs by colorimetric viability MTS assay; type: functional, cell-based; method in brief: as §1
[8] = as §2; type: functional, cell-based; method in brief: as §1
[9] = target: Epidermal growth factor receptor (Homo sapiens) (UniProt P00533); assay: Inhibition of human EGFR kinase at 1 uM
[10] = target: Epidermal growth factor receptor (Homo sapiens) (UniProt P00533); assay: Inhibition of human EGFR kinase at 10 uM
[11] = target: Protein kinase C beta type (Homo sapiens) (UniProt P05771); assay: Inhibition of human PKCbeta1 at 10 uM
Chain of Protein kinase C beta type (Homo sapiens) (P05771 2-671 limits assumed): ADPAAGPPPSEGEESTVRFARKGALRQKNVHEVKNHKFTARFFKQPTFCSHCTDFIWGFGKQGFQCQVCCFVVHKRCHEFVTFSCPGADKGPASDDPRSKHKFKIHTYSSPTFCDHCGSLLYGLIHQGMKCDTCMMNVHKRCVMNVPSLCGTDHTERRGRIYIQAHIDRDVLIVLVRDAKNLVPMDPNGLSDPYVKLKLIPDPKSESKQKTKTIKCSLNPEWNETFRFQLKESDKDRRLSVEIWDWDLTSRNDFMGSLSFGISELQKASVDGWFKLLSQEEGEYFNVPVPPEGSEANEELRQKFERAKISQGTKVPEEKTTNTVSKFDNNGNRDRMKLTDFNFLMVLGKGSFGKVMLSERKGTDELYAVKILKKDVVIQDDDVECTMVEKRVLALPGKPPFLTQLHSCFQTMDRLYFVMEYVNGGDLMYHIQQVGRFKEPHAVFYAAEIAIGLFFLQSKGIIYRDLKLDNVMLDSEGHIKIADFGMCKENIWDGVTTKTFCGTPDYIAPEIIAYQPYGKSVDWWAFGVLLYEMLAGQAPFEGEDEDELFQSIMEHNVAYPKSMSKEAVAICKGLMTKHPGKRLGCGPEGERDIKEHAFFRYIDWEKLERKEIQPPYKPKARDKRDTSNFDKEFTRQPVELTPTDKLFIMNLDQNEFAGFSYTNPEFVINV

[12] = target: Receptor tyrosine-protein kinase erbB-2 (Homo sapiens) (UniProt P04626); assay: Inhibition of human HER2/ErbB2 kinase at 10 uM
Chain of Receptor tyrosine-protein kinase erbB-2 (Homo sapiens) (P04626 whole entry): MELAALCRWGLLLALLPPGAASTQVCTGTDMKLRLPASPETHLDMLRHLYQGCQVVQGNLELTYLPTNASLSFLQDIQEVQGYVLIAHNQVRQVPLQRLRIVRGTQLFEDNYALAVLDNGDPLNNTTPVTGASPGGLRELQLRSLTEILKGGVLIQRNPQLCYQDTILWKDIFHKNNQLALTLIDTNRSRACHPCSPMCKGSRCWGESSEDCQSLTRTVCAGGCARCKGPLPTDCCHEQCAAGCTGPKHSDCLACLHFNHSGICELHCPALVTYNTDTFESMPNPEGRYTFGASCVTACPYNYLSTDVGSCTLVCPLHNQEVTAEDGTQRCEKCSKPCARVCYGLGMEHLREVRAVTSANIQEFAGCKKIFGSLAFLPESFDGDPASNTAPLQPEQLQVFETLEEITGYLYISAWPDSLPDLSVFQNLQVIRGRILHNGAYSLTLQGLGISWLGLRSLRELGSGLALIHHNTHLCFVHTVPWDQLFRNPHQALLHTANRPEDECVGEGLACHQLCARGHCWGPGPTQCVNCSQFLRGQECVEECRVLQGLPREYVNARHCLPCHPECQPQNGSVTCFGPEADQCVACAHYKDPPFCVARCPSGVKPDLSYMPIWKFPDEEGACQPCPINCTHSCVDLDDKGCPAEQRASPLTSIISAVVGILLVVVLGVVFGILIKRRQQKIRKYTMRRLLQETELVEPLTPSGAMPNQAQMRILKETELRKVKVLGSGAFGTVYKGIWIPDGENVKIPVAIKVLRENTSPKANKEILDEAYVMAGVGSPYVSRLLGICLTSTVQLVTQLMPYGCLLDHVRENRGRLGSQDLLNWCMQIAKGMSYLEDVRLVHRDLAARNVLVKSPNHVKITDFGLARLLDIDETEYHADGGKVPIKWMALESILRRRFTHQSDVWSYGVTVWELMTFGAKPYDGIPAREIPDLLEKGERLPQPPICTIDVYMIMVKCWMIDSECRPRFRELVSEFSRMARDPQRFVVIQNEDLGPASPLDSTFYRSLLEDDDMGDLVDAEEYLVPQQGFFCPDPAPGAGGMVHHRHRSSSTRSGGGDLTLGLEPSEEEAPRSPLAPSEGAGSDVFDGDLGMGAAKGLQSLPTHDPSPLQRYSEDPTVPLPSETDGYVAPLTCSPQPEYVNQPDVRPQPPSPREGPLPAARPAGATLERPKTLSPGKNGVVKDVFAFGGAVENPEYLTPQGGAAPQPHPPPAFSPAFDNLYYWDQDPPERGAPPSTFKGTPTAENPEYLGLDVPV

[13] = target: Vascular endothelial growth factor receptor 2 (Homo sapiens) (UniProt P35968); assay: Inhibition of human KDR kinase at 1 uM
Homo sapiens [14] = organism: Homo sapiens; assay: Agonist activity at GPCR in human U-343 MGa cell membrane assessed as increase in basal [35S]GTPgamma binding at 0.1 nM; type: functional, cell membranes
[15] = target: Platelet-derived growth factor receptor alpha (Homo sapiens) (UniProt P16234); assay: Inhibition of human PDGFRalpha kinase at 1 uM
[16] = target: Mast/stem cell growth factor receptor Kit (Homo sapiens) (UniProt P10721); assay: Inhibition of human c-kit kinase at 1 uM
[17] = target: Proto-oncogene tyrosine-protein kinase receptor Ret (Homo sapiens) (UniProt P07949); assay: Inhibition of human Ret kinase at 1 uM
[18] = target: Tyrosine-protein kinase ABL1 (Homo sapiens) (UniProt P00519); assay: Inhibition of human Abl kinase at 10 uM
Chain of Tyrosine-protein kinase ABL1 (Homo sapiens) (P00519 whole entry): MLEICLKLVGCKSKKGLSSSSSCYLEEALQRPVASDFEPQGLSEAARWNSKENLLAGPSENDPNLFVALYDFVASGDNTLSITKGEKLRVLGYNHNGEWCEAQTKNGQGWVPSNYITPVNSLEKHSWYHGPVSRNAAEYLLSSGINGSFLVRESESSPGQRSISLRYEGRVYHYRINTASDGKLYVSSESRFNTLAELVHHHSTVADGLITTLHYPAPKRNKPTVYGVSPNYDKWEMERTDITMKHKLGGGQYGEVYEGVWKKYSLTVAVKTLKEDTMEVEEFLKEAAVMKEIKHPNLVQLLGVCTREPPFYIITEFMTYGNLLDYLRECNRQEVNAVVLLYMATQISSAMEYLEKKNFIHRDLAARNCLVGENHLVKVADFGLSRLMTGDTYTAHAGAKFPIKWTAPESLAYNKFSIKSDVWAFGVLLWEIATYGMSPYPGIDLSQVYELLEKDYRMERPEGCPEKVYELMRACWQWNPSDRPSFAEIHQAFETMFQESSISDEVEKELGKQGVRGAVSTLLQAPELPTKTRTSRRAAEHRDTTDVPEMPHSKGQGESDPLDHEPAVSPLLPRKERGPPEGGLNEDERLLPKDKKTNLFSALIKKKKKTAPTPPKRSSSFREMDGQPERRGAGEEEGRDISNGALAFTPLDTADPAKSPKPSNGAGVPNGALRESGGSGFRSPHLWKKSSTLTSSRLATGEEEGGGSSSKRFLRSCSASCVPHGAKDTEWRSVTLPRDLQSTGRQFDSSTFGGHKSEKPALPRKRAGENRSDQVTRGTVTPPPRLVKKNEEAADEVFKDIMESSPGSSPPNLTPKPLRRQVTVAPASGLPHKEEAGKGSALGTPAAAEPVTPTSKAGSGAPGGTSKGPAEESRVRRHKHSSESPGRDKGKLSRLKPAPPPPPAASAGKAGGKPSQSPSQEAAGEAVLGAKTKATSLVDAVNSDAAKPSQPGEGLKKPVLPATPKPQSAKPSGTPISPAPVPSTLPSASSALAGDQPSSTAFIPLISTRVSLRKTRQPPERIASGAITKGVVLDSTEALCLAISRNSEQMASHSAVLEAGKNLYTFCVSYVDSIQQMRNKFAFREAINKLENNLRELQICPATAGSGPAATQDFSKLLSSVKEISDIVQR

[19] = target: Serine/threonine-protein kinase mTOR (Homo sapiens) (UniProt P42345); assay: Inhibition of human mTOR kinase at 1 uM
[20] = target: Tyrosine-protein kinase ABL1 (Homo sapiens) (UniProt P00519); assay: Inhibition of human Abl kinase at 1 uM
[21] = target: Mast/stem cell growth factor receptor Kit (Homo sapiens) (UniProt P10721); assay: Inhibition of human c-kit kinase at 10 uM
[22] = target: Platelet-derived growth factor receptor alpha (Homo sapiens) (UniProt P16234); assay: Inhibition of human PDGFRalpha kinase at 10 uM
[23] = target: Vascular endothelial growth factor receptor 1 (Homo sapiens) (UniProt P17948); assay: Inhibition of human FLT-1 kinase at 1 uM
[24] = target: Protein kinase C beta type (Homo sapiens) (UniProt P05771); assay: Inhibition of human PKCbeta1 at 1 uM
[25] = target: Receptor tyrosine-protein kinase erbB-2 (Homo sapiens) (UniProt P04626); assay: Inhibition of human HER2/ErbB2 kinase at 1 uM
[26] = target: Platelet-derived growth factor receptor beta (Homo sapiens) (UniProt P09619); assay: Inhibition of human PDGFRbeta kinase at 10 uM
Chain of Platelet-derived growth factor receptor beta (Homo sapiens) (P09619 whole entry): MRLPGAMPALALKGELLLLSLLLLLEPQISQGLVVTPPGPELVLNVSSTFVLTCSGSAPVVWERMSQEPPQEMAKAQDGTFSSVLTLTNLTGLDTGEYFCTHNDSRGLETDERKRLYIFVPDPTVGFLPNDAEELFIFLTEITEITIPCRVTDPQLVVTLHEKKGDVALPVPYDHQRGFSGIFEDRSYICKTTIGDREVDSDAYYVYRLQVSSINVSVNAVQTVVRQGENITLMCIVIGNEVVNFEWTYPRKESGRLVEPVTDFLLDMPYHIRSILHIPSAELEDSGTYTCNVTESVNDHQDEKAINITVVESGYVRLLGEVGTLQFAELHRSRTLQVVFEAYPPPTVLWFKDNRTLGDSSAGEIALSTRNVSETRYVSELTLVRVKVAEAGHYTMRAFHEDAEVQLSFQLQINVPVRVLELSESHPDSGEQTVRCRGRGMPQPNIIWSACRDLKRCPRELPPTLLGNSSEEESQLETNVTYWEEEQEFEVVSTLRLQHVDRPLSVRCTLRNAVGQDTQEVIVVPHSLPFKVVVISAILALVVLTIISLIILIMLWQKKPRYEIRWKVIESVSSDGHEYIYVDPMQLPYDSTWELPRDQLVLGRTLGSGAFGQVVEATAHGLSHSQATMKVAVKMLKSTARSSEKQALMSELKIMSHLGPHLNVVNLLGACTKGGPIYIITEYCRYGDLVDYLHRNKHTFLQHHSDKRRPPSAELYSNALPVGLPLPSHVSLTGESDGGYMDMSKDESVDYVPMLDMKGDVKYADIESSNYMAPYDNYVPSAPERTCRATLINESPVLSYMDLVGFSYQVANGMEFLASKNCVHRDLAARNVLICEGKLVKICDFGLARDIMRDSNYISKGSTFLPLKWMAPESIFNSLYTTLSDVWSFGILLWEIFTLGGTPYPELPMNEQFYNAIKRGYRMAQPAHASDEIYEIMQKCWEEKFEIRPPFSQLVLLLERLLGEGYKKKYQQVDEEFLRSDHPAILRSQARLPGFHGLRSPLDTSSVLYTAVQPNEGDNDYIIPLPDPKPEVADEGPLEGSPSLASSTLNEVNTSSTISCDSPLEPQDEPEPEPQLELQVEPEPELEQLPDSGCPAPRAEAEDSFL

[27] = target: Protein kinase C beta type (Homo sapiens) (UniProt P05771); assay: Inhibition of human PKCbeta2 at 10 uM
[28] = target: Vascular endothelial growth factor receptor 1 (Homo sapiens) (UniProt P17948); assay: Inhibition of human FLT-1 kinase at 10 uM
[29] = target: Receptor-type tyrosine-protein kinase FLT3 (Homo sapiens) (UniProt P36888); assay: Inhibition of human FLT-3 kinase at 10 uM
[30] = target: Serine/threonine-protein kinase mTOR (Homo sapiens) (UniProt P42345); assay: Inhibition of human mTOR kinase at 10 uM
Homo sapiens [31] = organism: Homo sapiens; assay: Agonist activity at GPCR in human U-343 MGa cell membrane assessed as increase in basal [35S]GTPgamma binding at 100 uM; type: functional, cell membranes
[32] = target: Protein kinase C beta type (Homo sapiens) (UniProt P05771); assay: Inhibition of human PKCbeta2 at 1 uM
[33] = target: Proto-oncogene tyrosine-protein kinase receptor Ret (Homo sapiens) (UniProt P07949); assay: Inhibition of human Ret kinase at 10 uM
[34] = target: Vascular endothelial growth factor receptor 2 (Homo sapiens) (UniProt P35968); assay: Inhibition of human KDR kinase at 10 uM
[35] = target: Receptor-type tyrosine-protein kinase FLT3 (Homo sapiens) (UniProt P36888); assay: Inhibition of human FLT-3 kinase at 1 uM
[36] = target: Platelet-derived growth factor receptor beta (Homo sapiens) (UniProt P09619); assay: Inhibition of human PDGFRbeta kinase at 1 uM

CCN(Cc1ccccc1)C(=O)c1nc(-c2ccc(Cl)cc2)c2ccccc2n1
Ki (Translocator protein): 0.762 nM

O=C(NCc1ccccc1)c1nc(-c2ccccc2Cl)c2ccccc2n1
inhibition [1]: 16%

CCN(Cc1ccc(C)cc1)C(=O)c1nc(-c2ccccc2F)c2ccccc2n1
Ki (Translocator protein): 0.6 nM

CCN(Cc1ccc(C(=O)O)cc1)C(=O)c1nc(-c2ccccc2)c2ccccc2n1
Ki (Translocator protein): 719 nM

CCN(Cc1ccc(C)cc1)C(=O)c1nc(-c2ccccc2)c2ccccc2n1
Ki (Translocator protein): 2.57 nM

CCN(Cc1ccccc1)C(=O)c1nc(-c2ccccc2Cl)c2ccccc2n1
Ki (Translocator protein): 0.235 nM

O=C(NCc1ccccc1)c1nc(-c2ccccc2)c2ccccc2n1
inhibition [1]: 41%

CCN(Cc1ccccc1)C(=O)c1nc(-c2ccccc2F)c2ccccc2n1
Ki (Translocator protein): 0.888 nM

CCC(C)N(C)C(=O)c1nc(-c2ccccc2)c2ccccc2n1 (stereo not given)
Activity (Homo sapiens [2]): inactive

CCN(Cc1ccccc1)C(=O)c1nc(-c2ccccc2)c2ccccc2n1
Ki (Translocator protein): 1.13 nM

CCC(C)N(C)C(=O)c1cc2ccccc2c(-c2ccccc2Cl)n1 (stereo not given) [PK-11195]
inhibition at 100 µM [3]: 40%
Activity (Homo sapiens [4]): Active

N#CC(C#N)=NNc1cccc(Cl)c1
Activity (Homo sapiens [5]): Active

CCC(C)N(C)C(=O)c1nc(-c2ccc(Cl)cc2)c2ccccc2n1 (stereo not given)
Activity (Homo sapiens [2]): inactive

CCOC(=O)c1ccc(CN(CC)C(=O)c2nc(-c3ccccc3)c3ccccc3n2)cc1
Ki (Translocator protein): 3.65 nM

CCN(Cc1ccc(OC)cc1)C(=O)c1nc(-c2ccccc2)c2ccccc2n1
Ki (Translocator protein): 2.77 nM

CCN(Cc1ccc(O)cc1)C(=O)c1nc(-c2ccccc2)c2ccccc2n1
Ki (Translocator protein): 8.76 nM

CN(Cc1ccccc1)C(=O)c1cc2ccccc2c(-c2ccccc2Cl)n1
Ki (Translocator protein): 0.442 nM

CCC(C)N(C)C(=O)c1nc(-c2ccccc2Cl)c2ccccc2n1 (stereo not given)
Activity (Homo sapiens [2]): inactive

CCN(Cc1ccccc1)C(=O)c1nc(-c2ccccc2)c2cc(Cl)ccc2n1
Ki (Translocator protein): 24.3 nM

CN(Cc1ccccc1)C(=O)c1nc(-c2ccc(Cl)cc2)c2ccccc2n1
Ki (Translocator protein): 6.12 nM

CN(Cc1ccccc1)C(=O)c1nc(-c2ccccc2)c2ccccc2n1
Ki (Translocator protein): 3.99 nM

CCCCN(CCCC)C(=O)c1nc(-c2ccccc2)c2ccccc2n1
Activity (Homo sapiens [2]): inactive

CCN(Cc1ccccc1)C(=O)c1nc(-c2ccc(C)cc2)c2ccccc2n1
Ki (Translocator protein): 1.49 nM

CCC(C)N(C)C(=O)c1nc(-c2ccccc2)c2cc(Cl)ccc2n1 (stereo not given)
Activity (Homo sapiens [2]): inactive

CCCCCCN(CCCCCC)C(=O)c1nc(-c2ccccc2Cl)c2ccccc2n1
Activity (Homo sapiens [2]): inactive

CCCCCCN(CCCCCC)C(=O)c1nc(-c2ccccc2)c2ccccc2n1
inhibition (Homo sapiens [6]): Active
Activity (Homo sapiens [4]): Active
Activity (Homo sapiens [2]): inactive
inhibition (Homo sapiens [7]): Dose-dependent effect
IC50 [8]: 17700 nM

CCN(Cc1ccc(C)cc1)C(=O)c1nc(-c2ccccc2Cl)c2ccccc2n1
inhibition [9]: inactive
inhibition [10]: inactive
inhibition (Homo sapiens [6]): Active
inhibition [11]: inactive
inhibition [12]: inactive
inhibition [13]: inactive
Activity (Homo sapiens [14]): inactive
inhibition [15]: inactive
inhibition [16]: inactive
inhibition [17]: inactive
inhibition [18]: inactive
inhibition [19]: inactive
inhibition [20]: inactive
inhibition [21]: inactive
inhibition [22]: inactive
inhibition [23]: inactive
inhibition [24]: inactive
inhibition [25]: inactive
inhibition [26]: inactive
inhibition [27]: inactive
Activity (Homo sapiens [4]): Active
Ki (Translocator protein): 0.489 nM
inhibition [28]: inactive
inhibition [29]: inactive
inhibition [30]: inactive
Activity (Homo sapiens [31]): inactive
inhibition [32]: inactive
inhibition [33]: inactive
inhibition [34]: inactive
inhibition [35]: inactive
inhibition [36]: inactive
inhibition (Homo sapiens [7]): Dose-dependent effect
IC50 [8]: 15100 nM

CCCCCCN(CCCCCC)C(=O)c1nc(-c2ccccc2)c2cc(Cl)ccc2n1
Activity (Homo sapiens [2]): inactive

CCCCCN(CCCCC)C(=O)c1nc(-c2ccccc2)c2ccccc2n1
Activity (Homo sapiens [2]): inactive

CN(Cc1ccccc1)C(=O)c1nc(-c2ccccc2F)c2ccccc2n1
Ki (Translocator protein): 1.11 nM

CCN(Cc1ccccc1)C(=O)c1nc(-c2ccc(F)cc2)c2ccccc2n1
Ki (Translocator protein): 1.68 nM

CCN(Cc1ccc([N+](=O)[O-])cc1)C(=O)c1nc(-c2ccccc2)c2ccccc2n1
Ki (Translocator protein): 4.2 nM

CCCCCCN(CCCCCC)C(=O)c1nc(-c2ccc(Cl)cc2)c2ccccc2n1
Activity (Homo sapiens [2]): inactive
